Results reported in ChEMBL document CHEMBL1142431, “Benzodioxoles: novel cannabinoid-1 receptor inverse agonists for the treatment of obesity” (J Med Chem, 2008).
The source made the active and inactive calls. No cut-off for these calls is given here.

Legend:
Cannabinoid receptor 1 [1] = target: T1, Cannabinoid receptor 1 (Homo sapiens, UniProt P21554); test: biochemical; type: cell-based, HEK293
[2] = Clearance in human liver microsomes; type: ADME, Microsome; conditions: liver microsomes
Summary of the method: (§1)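 Test compound at 2 µM incubated with liver microsomes (0.5 mg protein/mL) in 50 mM potassium phosphate pH 7.4 at 37 °C. Reaction started with an NADPH-generating system (glucose-6-phosphate 3.2 mM, NADP 2.6 mM, MgCl2 6.5 mM). Six samples over 30 min, quenched in methanol with internal standard, then LC-MS/MS for substrate depletion. CLint taken from the first-order decay, normalized to protein.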

[3] = Clearance in rat liver microsomes; type: ADME, Microsome; conditions: liver microsomes
Summary of the method: as §1

Mus musculus [4] = test: Reversal of CP-55940-induced hypothermia in NMRI mouse assessed as rectal temperature at 30 mg/kg, ip; type: functional
Summary of the method: (§2)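 Mice housed eight per group, eight per dose, habituated at least 2 h. Test compound in 0.3% Tween 80 (10 mL/kg) given 90 min before CP 55940 (0.3 mg/kg iv, same vehicle). Body temperature read 20 min before compound, just before CP 55940, and 20 min after it.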

Cannabinoid receptor 1 [5] = target: T1, Cannabinoid receptor 1; test: Activity at human CB1R expressed in HEK293 cells assessed as intracellular cAMP level; type: functional, cell-based
Mus musculus [6] = test: Reversal of CP-55940-induced hypothermia in po dosed NMRI mouse assessed as rectal temperature; type: functional; conditions: read-out: ID50 (the source's name)
Summary of the method: as §2

Mus musculus [7] = test: Reversal of CP-55940-induced hypothermia in NMRI mouse assessed as rectal temperature at 30 mg/kg, po; type: functional, organism-based; design: dose 30 mg/kg
Summary of the method: as §2

Rattus norvegicus = test: Reduction in body fat in po dosed diet-induced obesity Sprague-Dawley rat model; type: functional, organism-based
Summary of the method: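 Sprague-Dawley rats fed HFD from 3 weeks of age for 10 weeks; high responders (body weight exceeding chow controls by >2 SD) grouped n = 9. After 3 days gavage adaptation, daily oral dosing at 5:00 p.m. for 2 weeks in 7.5% gelatine/0.62% NaCl in water, 2 mL/kg. Fat and lean mass by MRI before and at end of treatment.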

Cannabinoid receptor 2 = Cannabinoid receptor 2 (Homo sapiens, UniProt P34972); test: Binding affinity to human CB2R
Cannabinoid receptor 2, sequence (P34972 whole entry): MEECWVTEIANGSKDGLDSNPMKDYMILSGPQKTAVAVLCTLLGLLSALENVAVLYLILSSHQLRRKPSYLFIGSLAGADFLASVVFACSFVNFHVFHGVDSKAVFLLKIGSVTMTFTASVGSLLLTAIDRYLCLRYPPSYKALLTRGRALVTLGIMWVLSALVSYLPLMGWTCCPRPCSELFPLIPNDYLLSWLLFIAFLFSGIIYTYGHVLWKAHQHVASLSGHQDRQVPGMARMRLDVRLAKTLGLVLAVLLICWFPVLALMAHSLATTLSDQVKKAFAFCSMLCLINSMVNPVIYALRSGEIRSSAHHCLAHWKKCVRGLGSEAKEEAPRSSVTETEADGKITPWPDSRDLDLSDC

T1 sequence (P21554 whole entry): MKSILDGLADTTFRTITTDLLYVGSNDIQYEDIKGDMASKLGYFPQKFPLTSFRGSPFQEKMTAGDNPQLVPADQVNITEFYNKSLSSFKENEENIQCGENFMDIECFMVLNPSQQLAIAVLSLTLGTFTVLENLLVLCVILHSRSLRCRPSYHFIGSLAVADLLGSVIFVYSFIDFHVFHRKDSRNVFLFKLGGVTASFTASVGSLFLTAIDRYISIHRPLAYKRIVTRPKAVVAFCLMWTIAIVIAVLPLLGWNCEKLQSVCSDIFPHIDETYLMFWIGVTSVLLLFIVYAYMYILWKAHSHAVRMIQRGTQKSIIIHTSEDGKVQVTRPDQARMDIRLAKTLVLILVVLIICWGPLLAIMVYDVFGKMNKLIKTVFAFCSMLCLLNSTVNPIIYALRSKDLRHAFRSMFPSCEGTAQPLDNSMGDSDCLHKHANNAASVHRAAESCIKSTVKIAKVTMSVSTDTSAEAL

O=C(c1ccc2c(c1)OC(c1ccccc1)(c1ccccc1)O2)N1CCCCC1
Ki (Cannabinoid receptor 1 [1]): 28 nM | microsomal CLint [2]: 53 µL/min/mg | microsomal CLint [3]: 673 µL/min/mg | Activity (Mus musculus [4]): inactive

O=C(c1cc2c(cc1Br)OC(c1ccccc1)(c1ccccc1)O2)N1CCOCC1
Ki (Cannabinoid receptor 1 [1]): 873 nM

COc1ccc(C2(c3ccc(Cl)cc3Cl)Oc3cc(F)c(C(=O)N4CCCCC4)cc3O2)cc1 (stereo unspecified)
Ki (Cannabinoid receptor 1 [1]): 2 nM | EC50 (Cannabinoid receptor 1 [5]): 5 nM | microsomal CLint [2]: 34 µL/min/mg | microsomal CLint [3]: 88 µL/min/mg | ED50 (Mus musculus [6]): 8 mg/kg

O=C(c1cc2c(cc1F)OC(c1ccc(F)cc1F)(c1ccc(F)cc1F)O2)N1CCCCC1
Ki (Cannabinoid receptor 1 [1]): 1 nM | EC50 (Cannabinoid receptor 1 [5]): 2 nM | microsomal CLint [2]: 34 µL/min/mg | microsomal CLint [3]: 122 µL/min/mg

O=S(=O)(c1cc2c(cc1F)OC(c1ccc(F)cc1)(c1ccc(Cl)cc1Cl)O2)N1CCOCC1 (stereo unspecified)
Ki (Cannabinoid receptor 1 [1]): 9 nM | EC50 (Cannabinoid receptor 1 [5]): 3 nM | microsomal CLint [2]: 20 µL/min/mg | microsomal CLint [3]: 53 µL/min/mg | ED50 (Mus musculus [6]): 16 mg/kg

O=C(c1cc2c(cc1F)OC(c1ccccc1F)(c1ccc(Cl)cc1Cl)O2)N1CCOCC1 (stereo unspecified)
Ki (Cannabinoid receptor 1 [1]): 4 nM | EC50 (Cannabinoid receptor 1 [5]): 2 nM | microsomal CLint [2]: 21 µL/min/mg | microsomal CLint [3]: 123 µL/min/mg | ED50 (Mus musculus [6]): 6 mg/kg

Fc1ccc(C2(c3ccc(F)cc3)Oc3cc(F)c(CN4CCOCC4)cc3O2)cc1
Ki (Cannabinoid receptor 1 [1]): > 1000 nM

O=C(c1cc2c(cn1)OC(c1ccccc1)(c1ccccc1)O2)N1CCCCC1
Ki (Cannabinoid receptor 1 [1]): 13 nM

O=C(c1cc2c(cc1F)O[C@@](c1ccc(F)cc1)(c1ccc(Cl)cc1Cl)O2)N1CCOCC1
Ki (Cannabinoid receptor 1 [1]): 35 nM

N#Cc1cc2c(cc1C(=O)N1CCOCC1)OC(c1ccccc1)(c1ccccc1)O2
Ki (Cannabinoid receptor 1 [1]): 277 nM

O=C(c1cc2c(cc1Cl)OC(c1ccccc1)(c1ccccc1)O2)N1CCOCC1
Ki (Cannabinoid receptor 1 [1]): 216 nM | microsomal CLint [2]: 44 µL/min/mg | microsomal CLint [3]: 388 µL/min/mg

O=S(=O)(c1ccc2c(c1)OC(c1ccccc1)(c1ccccc1)O2)N1CCCCC1
Ki (Cannabinoid receptor 1 [1]): 38 nM | microsomal CLint [2]: 137 µL/min/mg | microsomal CLint [3]: 549 µL/min/mg | Activity (Mus musculus [4]): inactive

O=C(c1cc2c(cc1F)OC(c1ccc(F)cc1)(c1ccc(F)cc1)O2)N1CCCCC1
Ki (Cannabinoid receptor 1 [1]): 7 nM | EC50 (Cannabinoid receptor 1 [5]): 72 nM | microsomal CLint [2]: 48 µL/min/mg | microsomal CLint [3]: 81 µL/min/mg

O=S(=O)(c1cc2c(cc1F)OC(c1ccc(F)cc1F)(c1ccc(F)cc1F)O2)N1CCC(F)(F)CC1
Activity (Mus musculus [7]): inactive | Ki (Cannabinoid receptor 1 [1]): 3 nM | EC50 (Cannabinoid receptor 1 [5]): 3 nM | microsomal CLint [2]: 271 µL/min/mg | microsomal CLint [3]: 287 µL/min/mg | Activity (Mus musculus [4]): inactive

O=C(c1cc2c(cc1F)OC(c1ccc(F)cc1)(c1ccc(Cl)cc1Cl)O2)N1CCCCC1 (stereo unspecified)
Ki (Cannabinoid receptor 1 [1]): 4 nM | EC50 (Cannabinoid receptor 1 [5]): 5 nM | microsomal CLint [2]: 31 µL/min/mg | microsomal CLint [3]: 89 µL/min/mg

O=C(CC(c1ccccc1)c1ccccc1)N1CC=C(c2ccc(Cl)cc2)CC1
Ki (Cannabinoid receptor 1 [1]): 1500 nM

O=C(c1ccc2c(c1)OC(c1ccc(F)cc1)(c1ccc(Cl)cc1Cl)O2)N1CCOCC1 (stereo unspecified)
Ki (Cannabinoid receptor 1 [1]): 30 nM | EC50 (Cannabinoid receptor 1 [5]): 156 nM | microsomal CLint [2]: 19 µL/min/mg | microsomal CLint [3]: 4 µL/min/mg

O=C(c1cc2c(cc1F)OC(c1ccc(F)cc1F)(c1ccc(F)cc1F)O2)N1CCC(F)(F)CC1
Ki (Cannabinoid receptor 1 [1]): 6 nM | EC50 (Cannabinoid receptor 1 [5]): 2 nM | microsomal CLint [2]: 17 µL/min/mg | microsomal CLint [3]: 5 µL/min/mg

O=C(c1cc2c(cc1F)OC(c1ccc(F)cc1)(c1ccc(Cl)cc1Cl)O2)N1CCOCC1 (stereo unspecified)
Ki (Cannabinoid receptor 1 [1]): 4 nM | EC50 (Cannabinoid receptor 1 [5]): 11 nM | microsomal CLint [2]: 10 µL/min/mg | microsomal CLint [3]: 22 µL/min/mg | ED50 (Mus musculus [6]): 5 mg/kg

Cc1c(C(=O)NN2CCCCC2)nn(-c2ccc(Cl)cc2Cl)c1-c1ccc(Cl)cc1
Activity (Rattus norvegicus): Active

O=C(c1cc2c(cc1F)OC(c1ccc(F)cc1F)(c1ccc(F)cc1F)O2)N1CCOCC1
Ki (Cannabinoid receptor 1 [1]): 7 nM | EC50 (Cannabinoid receptor 1 [5]): 4 nM | microsomal CLint [2]: 96 µL/min/mg | microsomal CLint [3]: 30 µL/min/mg | ED50 (Mus musculus [6]): 8 mg/kg

O=C(c1ccc2c(c1)OC(c1ccccc1)(c1ccccc1)O2)N1CCOCC1
Ki (Cannabinoid receptor 1 [1]): 50 nM | EC50 (Cannabinoid receptor 1 [5]): 784 nM

CCCCCn1cc(C(=O)c2ccc3ccccc3c2)c2ccc(S(C)(=O)=O)cc21
Ki (Cannabinoid receptor 1 [1]): 110 nM

O=C(c1cc2c(cc1F)OC(c1ccccc1)(c1ccccc1)O2)N1CCCCC1
Ki (Cannabinoid receptor 1 [1]): 11 nM | EC50 (Cannabinoid receptor 1 [5]): 1.2 nM | microsomal CLint [2]: 50 µL/min/mg | microsomal CLint [3]: 486 µL/min/mg

O=S(=O)(c1ccc2c(c1)OC(c1ccccc1)(c1ccccc1)O2)N1CC=C(c2ccc(F)cc2)CC1
Ki (Cannabinoid receptor 1 [1]): 13 nM | Ki (Cannabinoid receptor 2): > 10 µM | Activity (Mus musculus [4]): inactive

O=S(=O)(c1cc2c(cc1F)OC(c1ccc(F)cc1F)(c1ccc(F)cc1F)O2)N1CCOCC1
Activity (Mus musculus [7]): inactive | Ki (Cannabinoid receptor 1 [1]): 25 nM | EC50 (Cannabinoid receptor 1 [5]): 11 nM | microsomal CLint [2]: 102 µL/min/mg | microsomal CLint [3]: 149 µL/min/mg | Activity (Mus musculus [4]): inactive

Cc1cc2c(cc1C(=O)N1CCOCC1)OC(c1ccccc1)(c1ccccc1)O2
Ki (Cannabinoid receptor 1 [1]): 509 nM

O=C(c1cc2c(cc1F)OC(c1ccc(F)cc1)(c1ccc(F)cc1)O2)N1CCOCC1
Ki (Cannabinoid receptor 1 [1]): 18 nM

O=C(c1cc2c(cc1F)OC(c1ccccc1)(c1ccccc1)O2)N1CCOCC1
Ki (Cannabinoid receptor 1 [1]): 15 nM | EC50 (Cannabinoid receptor 1 [5]): 26 nM | microsomal CLint [2]: 33 µL/min/mg | microsomal CLint [3]: 272 µL/min/mg
